Screening data as filed in PubChem.
GalR3 antag: antagonists of human GalR3; 360,000 compounds, 0.44% hits; O60755; HEK293 GalR3-CNG cAMP membrane potential fluorescence; galR3 body fused to GalR1 C-terminus; inhibition, % at 3 µM; AID 651719;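 active = inhibition above the screen-wide average plus 3 SD, cut at about 13% in these data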;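 also: forskolin and galanin both at EC90 stimulate the cells; cAMP rise reported by CNG channel membrane potential dye signal; 0% = forskolin plus galanin with DMSO and 100% = forskolin alone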
TAAR1 antag: antagonists of human TAAR1; AID 624466; 360,000 compounds, 1.5% hits; CHO RD-HGA16 TAAR1, Fluo-8 calcium fluorescence, antagonist; inhibition, % at 3 µM;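 active = inhibition above a per-plate cutoff, the mean inhibition of test compounds on that plate plus 3 SD, cut at about 49% in these data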;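 also: 0% = DMSO plus EC80 beta-PEA response and 100% = DMSO alone without agonist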
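System: RD-HGA16 CHO cells with stable hTAAR1 and Gα16 | Probe or stimulus: EC80 β-phenethylamine stimulus | Dosing: 3 µM, single point | Times: Dye loading 75 min at 37 °C, then 30 min room temperature | Measured by: Fluo-8 calcium-sensitive fluorescence | Read-out basis: % inhibition of agonist calcium response | Replicates: n of 1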
OX1R antag-1: OX1R (human) antagonism; O43613; OX1R-expressing cells, FRET antagonist read-out; inhibition, % at 6.6 µM; 330,000 compounds, 1.8% hits; in the data active = inhibition mostly above about 38%, no sharp cut-off; inactive = mostly below about 40%;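 also: 0% = agonist challenge alone and 100% = reference antagonist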
Target sequence (O43613 whole entry, looked up): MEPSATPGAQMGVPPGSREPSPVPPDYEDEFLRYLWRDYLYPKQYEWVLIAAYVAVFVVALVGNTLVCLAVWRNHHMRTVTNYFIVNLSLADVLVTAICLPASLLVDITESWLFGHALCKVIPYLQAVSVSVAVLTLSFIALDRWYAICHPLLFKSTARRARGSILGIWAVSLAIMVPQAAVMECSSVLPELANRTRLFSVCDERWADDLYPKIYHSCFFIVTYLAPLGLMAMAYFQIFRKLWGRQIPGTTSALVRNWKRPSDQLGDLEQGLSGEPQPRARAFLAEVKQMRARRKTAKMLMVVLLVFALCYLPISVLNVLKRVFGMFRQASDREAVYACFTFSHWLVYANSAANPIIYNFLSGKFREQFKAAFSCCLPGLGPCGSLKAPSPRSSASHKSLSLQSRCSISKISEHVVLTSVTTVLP
CHO parental Ca: counter-screen for OX1R antagonists: effect in parental CHO cells | parental CHO-K1, ATP-induced calcium, Fluo-8 fluorescence | inhibition, % at 5.6 µM | 330,000 compounds, 0.63% hits | AID 463079;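 active = inhibition above that plate's mean sample inhibition plus 3 SD, cut at about 26% in these data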;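 also: 0% = ATP-challenged DMSO wells and 100% = DMSO wells without ATP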
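Material: Parental CHO cells | Reagent: ATP | Compound dosing: Single nominal dose of 5.6 µM per compound | Detection: Intracellular calcium via Fluo-8 no-wash fluorescent dye | Read-out: % inhibition of ATP-induced calcium mobilization | Benchmarks: Low control ATP plus DMSO, high control DMSO only | Replicates: Singlicate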
OX1R antag-2: blocks the human orexin 1 receptor; CHO/OX1R cells, Fluo-8 calcium fluorescence, orexin A; inhibition, % at 5 µM; 330,000 compounds, 0.43% hits;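 active = inhibition above its plate's threshold, mean inhibition of all tested compounds on the plate plus 3 SD, cut at about 37% in these data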;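 also: 0% = orexin A challenge wells and 100% = SB-334867-A antagonist wells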
TAAR1 agonist: agonists of human TAAR1. activation, % at 3 µM. CHO RD-HGA16 TAAR1, Fluo-8 calcium fluorescence; vehicle wells 0%, saturating PEA agonist 100%. Q96RJ0. 360,000 compounds, 0.99% hits;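 active = activation above the mean activation of all test compounds in the run plus 3 SD, cut at about 38% in these data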
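test system = CHO RD-HGA16 cells carrying human TAAR1 plus Gα16 | schedule = 17-24 h seeding, 75 min 37 °C dye, 30 min RT | compound dosing = 3 µM single concentration | control set = DMSO and PEA EC100 | replicates = n 1 | signal = Fluo-8 fluorescence, 5 s baseline then 140 s kinetic read | measure = percent activation vs PEA EC100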
The depositor's hits bear a star; nt = no result given. Shown are actives, neighbours in structure and some others; about 4.3% of the full set was active somewhere.

SMILES	GalR3 antag	TAAR1 antag	OX1R antag-1	CHO parental Ca	OX1R antag-2	TAAR1 agonist
CCOC(=O)c1c(C)[nH]c(C)c1C(=O)COc1ncnc2cc([N+](=O)[O-])ccc12	0	18	75*	-20	-40	7
COc1cc(NC(=O)c2ccc(S(=O)(=O)N(C)c3ccccc3OC)cc2)cc(OC)c1	-6	43	15	1	12	2
Cc1ccccc1C1CCCN(C(=O)c2cc(COc3c(F)cccc3F)on2)C1 (stereo not drawn)	-3	6	11	43*	-16	1
O=S(=O)(c1ccccc1F)N1CCN(c2nc(-c3cccnc3)nc3ccccc23)CC1	-1	57*	8	-23	6	13
N#Cc1ccc(/C=N/N=C(N)N)cc1	-5	1	34	-14	-1	2
O=C(O)c1ccccc1-c1ccc(C=c2sc3nc4cc(Br)cnc4n3c2=O)o1	-6	-19	nt	nt	nt	0
O=C(CCN1C(=O)C2CCCCC2C1=O)Nc1nc(-c2ccc(F)c(F)c2)cs1 (stereo not drawn)	-10	38	16	2	-17	16
Cc1ccc(-c2ccc(CN3C(C)C(=O)N(Cc4cn(Cc5ccco5)nn4)CCS3(=O)=O)cc2)c(C)c1 (stereo not drawn)	4	-28	nt	nt	nt	4
CC(=O)Nc1nc2cccc([N+](=O)[O-])c2s1	-2	4	74*	-2	-9	1
Cc1cc(OCC(=O)OCC(=O)N2c3ccccc3NC(=O)C2(C)C)ccc1Cl	-4	70*	1	0	26	8
COCCCn1[nH]c2c3c(ccc2c1=O)C(=O)c1ccccc1C3=O	-3	-4	75*	-13	-10	2
Cc1cc(C)nc(SCC(=O)c2ccc(F)cc2F)n1	-6	9	12	-12	-27	1
C/C=C/c1ccc(OCC(O)CNCC(c2ccc(OC)cc2)N(C)C)c(OC)c1 (stereo not drawn)	-12	1	8	-13	-32	-2
CCCSc1nc(N)c(C#N)c(-c2ccc(C)cc2)c1C#N	-7	54*	17	41*	5	31
CCc1ccc(/C=C2/C(=O)N(c3ccccc3)C(=S)N2CC(=O)OC)s1	-4	-22	18	-3	7	2
CC(C)CN1C(=O)c2ccc(C(=O)Nc3nccs3)cc2C1=O	-5	40	14	-8	-21	16
COc1ccc(CN(C)S(=O)(=O)c2nnc(NC(=O)c3ccccc3OC)s2)cc1OC	-6	31	49*	-30	-38	7
C=CCNC(=O)/C(C#N)=C/c1ccccc1OCc1ccc(C(=O)OC)cc1	0	49*	11	-13	-25	5
CCCNC1(C(N)=O)CCN(Cc2ccccc2)CC1	0	-20	nt	nt	nt	2
Nc1nc(-c2ccc(Cl)cc2)cc(C(F)(F)F)n1	-8	8	14	39*	-2	4
C=CCC[C@H](Cc1ccc(F)cc1)C(=O)OC[C@@H](NC(=O)[C@@H](CC=C)CC(=O)N[C@@H](CO)Cc1ccccc1)C(C)(C)C	-5	51*	7	-10	14	13
O=C(Nc1ccc(Cl)cc1)Nc1csc([N+](=O)[O-])c1	-6	20	83*	65*	65*	14
Cc1cc(C)cc(NC2=C(N)C(=O)c3ccccc3C2=O)c1	nt	nt	12	-11	-9	nt
COc1cccc(N2C(=O)C(c3ccccc3)=C(c3nc4ccccc4s3)C2NC(C)=O)c1 (stereo not drawn)	-1	0	53*	-13	-6	7
O=C1NC(=S)S/C1=C\c1cc(Cl)cc(Cl)c1O	-5	65*	nt	nt	nt	40*
SMILES	GalR3 antag	TAAR1 antag	OX1R antag-1	CHO parental Ca	OX1R antag-2	TAAR1 agonist
Cc1cc(OCCn2cnc3ccccc3c2=O)ccc1[N+](=O)[O-]	3	6	-8	-6	-19	2
O=C1C2C3C=CC(C3)C2C(=O)N1c1ccccc1OS(=O)(=O)c1ccccc1 (stereo not drawn)	-9	1	71*	-16	5	-1
O=C(Nn1c(O)c(C=C2N=c3ccccc3=N2)sc1=S)c1ccccc1	-5	48	12	0	-4	38*
NC(Cc1ccccc1)c1csc(Nc2ccc(C(F)(F)F)cn2)n1 (stereo not drawn)	-8	20	nt	nt	nt	41*
COc1cccc([C@@H]2CC=C(C(=O)O)[C@H](c3cccc(Cl)c3)N2S(=O)(=O)c2ccc(C)cc2)c1	-4	13	69*	-17	9	2
COc1ccc(-c2nn(-c3ccccc3)cc2C(=O)O)cc1N	-14	-12	3	1	-4	5
NC(=O)COC(=O)c1c2c(nc3ccccc13)CCCC2	-2	-20	1	-4	-3	6
O=c1[nH]c2ccc(NC(=S)NCCc3ccccc3)cc2[nH]1	-6	29	10	-8	1	41*
Cc1ccc(-n2cc(CNCCc3ncc(C)[nH]3)c(-c3ccc(F)cc3)n2)cc1	-5	-3	16	-4	-25	10
C[n+]1ccc(/C=C/c2ccccc2O)c2ccccc21	-3	-18	72*	-10	-15	5
COc1cc(/C=C/c2nnc3c4ccccc4ncn23)cc(OC)c1OC	-5	42	65*	-3	-3	12
Cc1cc(/C=N/NC(N)=S)c(O)c(/C=N/NC(N)=S)c1	-7	9	45	-3	-4	50*
COc1cc(C(=O)NCCNc2nc3c(C)c(C)ccc3cc2C#N)cc(OC)c1OC	-6	-14	0	-20	-24	1
CCc1nnc(N/N=C/c2c(Cl)cccc2Cl)n1N	-6	3	45*	-4	-14	9
COC(=O)[C@]12CCCCC=C1N(Cc1ccccc1)C(=O)[C@H](CC(=O)N1CCCC1)C2	-5	56*	nt	nt	nt	13
O=C(O)c1ccc(N2C(=O)c3cccc4c(C(=O)O)ccc(c34)C2=O)cc1	-1	-4	42	-6	-2	1
C/C(=N/NC(=O)CNC(=O)C1COc2ccccc2O1)c1ccc([N+](=O)[O-])cc1 (stereo not drawn)	-10	-6	31	-8	-23	0
COc1ccc(CCNC(=O)c2c(Cl)ccc(Cl)c2OC)cc1OC	-10	-4	28	-13	-15	3
OC(c1ccccc1)(c1nc(-c2cccc3cccnc23)cs1)C(F)(F)F (stereo not drawn)	-1	-5	nt	nt	nt	1
CC(C)OC(=O)NCCOC(=O)Nc1ccc(Cl)c(Cl)c1	-3	28	38	50*	40	5
Cc1ccc(S(=O)(=O)N2[C@@H](c3ccccc3)C(C(=O)O)=CC[C@H]2c2ccc(Cl)c(Cl)c2)cc1	-1	31	55*	-14	-5	1
COc1ccc(S(=O)(=O)Nc2cccc(S(=O)(=O)N3CCCCC3)c2)cc1	-5	-17	50*	-26	-5	3
Nc1nc(CN2CCCCCC2)nc(Nc2ccccc2)n1	-4	-17	18	-25	-30	6
